Consider nine compounds from ChEMBL document CHEMBL1122831, “Synthesis and structure-activity relationships of novel arylfluoroquinolone antibacterial agents” (1985).

Common to all, as to format: functional
Test [1] deals with Pseudomonas aeruginosa. In words: Minimum inhibition concentration in vitro determined against Pseudomona aeruginosa K799/WT. The procedure, abridged:
(§1)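 Agar dilution on brain-heart infusion (BHI) agar with twofold dilutions from a 2000 µg/mL stock, giving final test concentrations of 200-0.005 µg/mL. Organisms were grown overnight in BHI broth at 36 °C, and about 10⁴ organisms were inoculated per plate. Plates were incubated 18 h at 36 °C. MIC was the lowest concentration with no visible growth.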

Test [2] concerns Staphylococcus epidermidis. In words: Minimum inhibition concentration in vitro determined against Staphylococcus epidermidis 3519. The procedure, abridged:
as §1

Another test relates to Enterococcus faecium. Briefly: Minimum inhibition concentration in vitro determined against Streptococcus faecium ATCC 8043. The procedure, abridged:
as §1

For another test, the system named is Klebsiella aerogenes. Briefly: Minimum inhibition concentration in vitro determined against Enterobacteri aerogenes ATCC 13048. In a few lines: as §1
A further test concerns Acinetobacter. In words: Minimum inhibition concentration in vitro determined against Acinetobacter sp CMX669. In a few lines: as §1
Test [3] concerns Staphylococcus aureus. In words: Minimum inhibition concentration in vitro determined against Staphylococcus aureus ATCC 6538P. In a few lines:
as §1

Test [4] deals with Staphylococcus aureus. In words: Minimum inhibition concentration in vitro determined against Staphylococcus aureus CMX 686B. The procedure, abridged:
as §1

For test [5], the system named is Pseudomonas aeruginosa. Briefly: Minimum inhibition concentration in vitro determined against Pseudomona aeruginosa 5007. In a few lines:
as §1

For a further test, the system named is Escherichia coli. In words: Minimum inhibition concentration in vitro determined against Escherichia coli juhl. The following applies: Escherichia coli; read-out: MIC. The procedure, abridged: as §1
A further test relates to Streptococcus pyogenes. In words: Minimum inhibition concentration in vitro determined against Streptococcus pyogenes 930. In a few lines: as §1
The test system of the next test is Klebsiella pneumoniae. In words: Minimum inhibition concentration in vitro determined against Klebsiella pneumoniae 8045. The procedure, abridged:
as §1

≈ marks a conversion by molar mass, not a printed value.

As to `O=C1CN(c2cc3c(cc2F)c(=O)c(C(=O)O)cn3-c2ccc(F)cc2)CCN1`, the MIC in the test with Pseudomonas aeruginosa [1] came out at 3.1 mg/L (≈ 7.76 µM); in test [2], 0.78 mg/L (≈ 1.95 µM); with Enterococcus faecium, 1.56 mg/L (≈ 3.91 µM); against Klebsiella aerogenes it was 1.56 mg/L (≈ 3.91 µM); in the test on Acinetobacter, 12.5 mg/L (≈ 31.3 µM); with Staphylococcus aureus [3] it was 0.2 mg/L (≈ 0.501 µM). The MIC against Staphylococcus aureus [4] came out at 0.39 mg/L (≈ 0.977 µM); with Pseudomonas aeruginosa [5] it was 6.2 mg/L (≈ 15.5 µM); with Escherichia coli it was 0.39 mg/L (≈ 0.977 µM); against Streptococcus pyogenes it was 0.78 mg/L (≈ 1.95 µM); against Klebsiella pneumoniae, 0.39 mg/L (≈ 0.977 µM).
In the case of `CC(=O)NC1CCN(c2cc3c(cc2F)c(=O)c(C(=O)O)cn3-c2ccc(F)cc2)C1` (centres undefined), the MIC was determined as 6.2 mg/L (≈ 14.5 µM) against Pseudomonas aeruginosa [1]; 0.39 mg/L (≈ 0.912 µM) in test [2]; 1.56 mg/L (≈ 3.65 µM) in the test with Enterococcus faecium; 1.56 mg/L (≈ 3.65 µM) against Klebsiella aerogenes; 3.1 mg/L (≈ 7.25 µM) against Acinetobacter; 0.1 mg/L (≈ 0.234 µM) against Staphylococcus aureus [3]. Moreover, the MIC with Staphylococcus aureus [4] was 0.39 mg/L (≈ 0.912 µM); with Pseudomonas aeruginosa [5] it was 6.2 mg/L (≈ 14.5 µM); with Escherichia coli, 0.78 mg/L (≈ 1.82 µM); against Streptococcus pyogenes, 0.78 mg/L (≈ 1.82 µM); against Klebsiella pneumoniae, 0.78 mg/L (≈ 1.82 µM).
As for `CNC1CCN(c2cc3c(cc2F)c(=O)c(C(=O)O)cn3-c2ccc(F)cc2)C1` (centres undefined), the MIC was determined as 50 mg/L (≈ 125 µM) in the test with Pseudomonas aeruginosa [1]; 6.2 mg/L (≈ 15.5 µM) in [2]; 25 mg/L (≈ 62.6 µM) with Enterococcus faecium; 3.1 mg/L (≈ 7.76 µM) in the test with Klebsiella aerogenes; 6.2 mg/L (≈ 15.5 µM) in the test with Acinetobacter; 3.1 mg/L (≈ 7.76 µM) with Staphylococcus aureus [3]. In addition, the minimal inhibitory concentration (MIC) was found to be 3.1 mg/L (≈ 7.76 µM) against Staphylococcus aureus [4]; 50 mg/L (≈ 125 µM) against Pseudomonas aeruginosa [5]; 3.1 mg/L (≈ 7.76 µM) in the test on Escherichia coli; 12.5 mg/L (≈ 31.3 µM) with Streptococcus pyogenes; 0.78 mg/L (≈ 1.95 µM) against Klebsiella pneumoniae.
As for `Cc1cccc(C)c1-n1cc(C(=O)O)c(=O)c2cc(F)c(N3CCN(C)CC3)cc21`, the MIC (against Pseudomonas aeruginosa [1]; in [2]; against Enterococcus faecium; in the test on Klebsiella aerogenes; against Acinetobacter; with Staphylococcus aureus [3]) was more than 100 mg/L in each case. The MIC against Staphylococcus aureus [4], in the test with Pseudomonas aeruginosa [5], in the test on Escherichia coli, against Streptococcus pyogenes and with Klebsiella pneumoniae was more than 100 mg/L throughout.
As for `Cc1ccccc1-n1cc(C(=O)O)c(=O)c2cc(F)c(N3CCN(C)CC3)cc21`, the MIC with Pseudomonas aeruginosa [1] came to 12.5 mg/L (≈ 31.6 µM); in test [2], 3.1 mg/L (≈ 7.84 µM); in the test on Enterococcus faecium, 50 mg/L (≈ 126 µM); against Klebsiella aerogenes it was 3.1 mg/L (≈ 7.84 µM); against Acinetobacter, 1.56 mg/L (≈ 3.95 µM); against Staphylococcus aureus [3] it was 3.1 mg/L (≈ 7.84 µM). In addition, the MIC against Staphylococcus aureus [4] stood at 3.1 mg/L (≈ 7.84 µM); against Pseudomonas aeruginosa [5] it was 25 mg/L (≈ 63.2 µM); in the test with Escherichia coli, 1.56 mg/L (≈ 3.95 µM); in the test with Streptococcus pyogenes, 50 mg/L (≈ 126 µM); with Klebsiella pneumoniae, 1.56 mg/L (≈ 3.95 µM).
Turning to `CN1CCN(c2cc3c(cc2F)c(=O)c(C(=O)O)cn3-c2ccccc2F)CC1`, the minimum inhibitory concentration (MIC) against Pseudomonas aeruginosa [1] was 6.2 mg/L (≈ 15.5 µM); in test [2], 1.56 mg/L (≈ 3.91 µM); in the test on Enterococcus faecium it was 12.5 mg/L (≈ 31.3 µM); against Klebsiella aerogenes, 0.78 mg/L (≈ 1.95 µM); in the test on Acinetobacter, 0.78 mg/L (≈ 1.95 µM); in the test with Staphylococcus aureus [3], 1.56 mg/L (≈ 3.91 µM). The MIC was 1.56 mg/L (≈ 3.91 µM) with Staphylococcus aureus [4]; 6.2 mg/L (≈ 15.5 µM) with Pseudomonas aeruginosa [5]; 0.78 mg/L (≈ 1.95 µM) in the test on Escherichia coli; 12.5 mg/L (≈ 31.3 µM) in the test on Streptococcus pyogenes; 0.39 mg/L (≈ 0.976 µM) against Klebsiella pneumoniae.
With `CN1CCN(c2cc3c(cc2F)c(=O)c(C(=O)O)cn3-c2ccc(F)cc2)CC1=O`, the minimum inhibitory concentration (MIC) was 0.78 mg/L (≈ 1.89 µM) against Pseudomonas aeruginosa [1]; 0.2 mg/L (≈ 0.484 µM) in test [2]; 0.78 mg/L (≈ 1.89 µM) against Enterococcus faecium; 0.39 mg/L (≈ 0.943 µM) with Klebsiella aerogenes; 0.39 mg/L (≈ 0.943 µM) in the test with Acinetobacter; 0.1 mg/L (≈ 0.242 µM) in the test on Staphylococcus aureus [3]. In addition, the MIC in the test on Staphylococcus aureus [4] was found to be 0.2 mg/L (≈ 0.484 µM); in the test with Pseudomonas aeruginosa [5], 1.56 mg/L (≈ 3.77 µM); with Escherichia coli, 0.39 mg/L (≈ 0.943 µM); with Streptococcus pyogenes, 0.39 mg/L (≈ 0.943 µM); against Klebsiella pneumoniae, 0.2 mg/L (≈ 0.484 µM).
For `CCCCN1CCN(c2cc3c(cc2F)c(=O)c(C(=O)O)cn3-c2ccc(F)cc2)CC1`, the MIC with Pseudomonas aeruginosa [1] worked out at 12.5 mg/L (≈ 28.3 µM); in test [2] it was 1.56 mg/L (≈ 3.53 µM); against Enterococcus faecium, 12.5 mg/L (≈ 28.3 µM); in the test on Klebsiella aerogenes, 1.56 mg/L (≈ 3.53 µM); in the test with Acinetobacter, 3.1 mg/L (≈ 7.02 µM); in the test with Staphylococcus aureus [3] it was 0.78 mg/L (≈ 1.77 µM). Moreover, the minimal inhibitory concentration (MIC) with Staphylococcus aureus [4] was 0.78 mg/L (≈ 1.77 µM); against Pseudomonas aeruginosa [5], 12.5 mg/L (≈ 28.3 µM); in the test on Escherichia coli, 1.56 mg/L (≈ 3.53 µM); against Streptococcus pyogenes, 6.2 mg/L (≈ 14 µM); in the test with Klebsiella pneumoniae it was 0.39 mg/L (≈ 0.883 µM).
`NC1CCN(c2cc3c(cc2F)c(=O)c(C(=O)O)cn3-c2ccc(F)cc2)C1` (centres undefined): the minimal inhibitory concentration (MIC) in the test with Pseudomonas aeruginosa [1] amounted to 0.2 mg/L (≈ 0.519 µM); in [2], 0.05 mg/L (≈ 0.13 µM); against Enterococcus faecium, 0.78 mg/L (≈ 2.02 µM); with Klebsiella aerogenes, 0.05 mg/L (≈ 0.13 µM); against Acinetobacter, 0.2 mg/L (≈ 0.519 µM); against Staphylococcus aureus [3], 0.05 mg/L (≈ 0.13 µM). The MIC against Staphylococcus aureus [4] was 0.05 mg/L (≈ 0.13 µM); in the test on Pseudomonas aeruginosa [5], 0.2 mg/L (≈ 0.519 µM); in the test with Escherichia coli it was 0.02 mg/L (≈ 0.0519 µM); in the test on Streptococcus pyogenes it was 0.1 mg/L (≈ 0.259 µM); with Klebsiella pneumoniae, 0.02 mg/L (≈ 0.0519 µM).

In general, MIC refers to the least concentration at which growth counts as inhibited.
